For data set [1], the system named is MCF7. Kind of data set: Binding affinity to sigma 2 receptor overexpressed in human MCF7 cells assessed as compound internalization by measuring cellular accumulation at 25 nmol/L after 45 mins by flow cytometry in presence of cis-1-cyclohexyl-4-[4-(2,6-difluorophenyl)cyclohexyl]piperazine. In kind it is cell-based. For orientation: A flow cytometer gives signals particle by particle.

Data set [2] can be described thus: Drug uptake in perinuclear region of human MCF7 cells at 100 nM after 45 mins by spinning disk confocal microscopy. The format is ADME, cell-based. The conditions noted are these: mcf7, 0.75 h, 0.1 µM. Put shortly:
(§1)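 MCF7 cells seeded in chamber slides 24 h ahead, treated 45 min with 100 or 500 nM ligand, fixed in 2% PFA for 30 min at 37 °C, washed with PBS. Spinning-disk confocal imaging, background-corrected; subcellular localization assessed, nuclear signal from pixel intensity profiles. Excitation 405, 488 or 561 nm depending on fluorophore.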

Data set [3] deals with Sigma non-opioid intracellular receptor 1 (Cavia porcellus, UniProt Q60492). The experiment in a line: Displacement of (+)-[3H]pentazocine from Dunkin guinea pig brain sigma 1 receptor.
Data set [4] in a line: Displacement of [3H]DTG from Wistar Hannover rat liver sigma 2 receptor. A general note: Displacement assays read how much labelled ligand stays bound in the presence of the test substance.
Data set [5] is described as follows: Drug uptake in nucleus of human MCF7 cells at 500 nM after 45 mins by spinning disk confocal microscopy. In kind it is ADME, cell-based. The conditions noted are these: mcf7, 0.75 h, 0.5 µM. In a few lines:
as §1

Data set [6] is described as follows: Drug uptake in cytoplasm of human MCF7 cells at 100 to 500 nM after 45 mins by spinning disk confocal microscopy. In kind it is ADME, cell-based. The conditions noted are these: mcf7, 0.75 h, 0.5 µM. In a few lines:
as §1

The test system of data set [7] is MCF7. The experiment in a line: Binding affinity to sigma 2 receptor overexpressed in human MCF7 cells assessed as compound internalization by measuring cellular accumulation at 25 nmol/L after 45 mins by flow cytometry in presence of PB28. In kind it is cell-based.
The nature of data set [8]: Drug uptake in vesicle of human MCF7 cells at 100 to 500 nM after 45 mins by spinning disk confocal microscopy. The format is ADME, cell-based. The conditions noted are these: mcf7, 0.75 h, 0.5 µM. Put shortly:
as §1

Data set [9] deals with MCF7. Kind of data set: Cellular uptake in human MCF7 cells at 50 to 100 nM after 20 to 40 mins by spinning disk confocal microscopy. In kind it is ADME, cell-based. The conditions noted are these: mcf7, 0.1 µM. Put shortly: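 Live and fixed MCF7 cells imaged by spinning-disk confocal microscopy from 50 nM ligand onward; intracellular fluorescence intensity followed over time after treatment. Excitation 405 nm […], 488 nm (green) or 561 nm (red channel), according to fluorophore.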

Data set [10] has as its system MCF7. The experiment in a line: Binding affinity to sigma 2 receptor in human MCF7 cells at 100 nmol/L after 45 mins by FACS analysis in presence of DTG and (+)-pentazocine. In kind it is cell-based.
Data set [11] has as its system MCF7. Kind of data set: Cellular uptake in human MCF7 cells at 25 to 100 nmol/L after 45 mins […]. In kind it is ADME, cell-based. The note with it: mcf7, 0.75 h.
Data set [12] in a line: Displacement of [3H]DTG from sigma 2 receptor in human MCF7 cells after 45 mins by FACS analysis. The format is cell-based.
A short description of data set [13]: Displacement of 2-(6-{1-[3-(4-Cyclohexylpiperazin-1-yl)propyl]-1,2,3,4-tetrahydronaphthalen-5-yloxy}hexyl)-5-dimethylamino-1H-isoindole-1,3(2H)-dione from sigma 2 receptor in human MCF7 cells after 45 mins by FACS analysis. In kind it is cell-based. In a few lines: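 Intact, nonpermeabilized MCF7 cells incubated with competitor at 0.1 nmol/L–10 μmol/L followed by 100 nmol/L fluorescent σ2 tracer for 45 min at 37 °C. Washed twice with PBS, detached with dissociation solution, resuspended in PBS. Flow cytometry at 530 nm band-pass, 10 000 events; IC50 taken from displacement curve.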

This is an account of results in ChEMBL document CHEMBL3259578, “Novel derivatives of 1-cyclohexyl-4-[3-(5-methoxy-1,2,3,4-tetrahydronaphthalen-1-yl)propyl]piperazine (PB28) with improved fluorescent and σ receptors binding properties” (J Med Chem, 2014).

Active and inactive are the calls of the source. No cut-off for these calls is given here.

Chain of Sigma non-opioid intracellular receptor 1 (Q60492 whole entry): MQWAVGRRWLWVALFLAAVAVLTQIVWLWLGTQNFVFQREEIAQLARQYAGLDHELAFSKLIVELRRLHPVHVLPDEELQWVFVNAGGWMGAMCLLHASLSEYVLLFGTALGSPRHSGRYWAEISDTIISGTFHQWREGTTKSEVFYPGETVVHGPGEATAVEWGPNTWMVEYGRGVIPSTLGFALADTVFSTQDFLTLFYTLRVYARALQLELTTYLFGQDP

Broadly, the Ki is a measure of affinity in units of concentration, obtained from inhibition or displacement. A higher Ki goes with lower affinity. Regarding `CN(C)c1ccc2c(c1)C(=O)N(CCCCCCOc1cccc3c1CCCC3CCCN1CCN(C3CCCCC3)CC1)C2=O` (stereo not given), the outcome in data set [1], in data set [7] and in data set [10] was inactive. For the same compound, the Drug uptake result in data set [2], in data set [5], in data set [6], in data set [8], in [9] and in data set [11] was “Active” throughout. The Ki in data set [3] turned out to be 5.37 nM; in data set [4] it was 6.9 nM.
For `CCN(CC)c1ccc2cc(/C=C/C3=[N+](CCCCCC(=O)NCCCCCCOc4cccc5c4CCCC5CCCN4CCN(C5CCCCC5)CC4)c4ccccc4C3(C)C)c(=O)oc2c1.[Br-]` (stereo not given), the Drug uptake entry in data set [2], in data set [5], in data set [6], in data set [8] and in data set [9] was “Active” in each case. The Ki in data set [3] was 235 nM; in [4] it was 161 nM.
One may read the IC50 as the concentration at which inhibition is half-maximal. Lower therefore signals greater potency in that assay. In the case of `COc1cccc2c1CCCC2CCCN1CCN(C2CCCCC2)CC1` (stereo not given), the half-maximal inhibitory concentration (IC50) worked out at 1.2 nM in data set [12] and 4.27 nM in data set [13].
For the compound `O=[N+]([O-])c1ccc(NCCCCCCOc2cccc3c2CCCC3CCCN2CCN(C3CCCCC3)CC2)c2nonc12` (stereo not given), the outcome in data set [1] and in data set [7] was inactive. The Drug uptake result in [2], in data set [5], in [6], in data set [8], in data set [9] and in data set [11] was “Active” in each case.
In the case of `Nc1ccc2c3c(cccc13)C(=O)N(CCCCCCOc1cccc3c1CCCC3CCCN1CCN(C3CCCCC3)CC1)C2=O` (stereo not given), the result in data set [1] and in data set [7] was inactive. Moreover, the Drug uptake result in [2], in data set [5], in data set [6], in data set [8], in data set [9] and in data set [11] was “Active” each time. Also, the values for the Ki in data set [3] and in data set [4] were 156 nM and 6.57 nM, respectively.
Consider `O=[N+]([O-])c1ccc(NCCCCCCCCCCOc2cccc3c2CCCC3CCCN2CCN(C3CCCCC3)CC2)c2nonc12` (stereo not given), for which the figures for the inhibitory constant (Ki) in [3] and in data set [4] were 258 nM and 31.2 nM, respectively.
